Results reported in ChEMBL document CHEMBL5649168, “Discovery of a selective catalytic p300/CBP inhibitor that targets lineage-specific tumours” (Nature, 2017).
Calls of active or inactive are those of the source. No cut-off for these calls is given here.

Experiments:
MAO-A = MAO-A (Homo sapiens, UniProt P21397); experiment: Inhibition of MAO-A (unknown origin) at 10 uM by radioligand binding assay relative to control
[1] = target: Serine/threonine-protein kinase B-raf (Homo sapiens, UniProt P15056); experiment: Inhibition of B-Raf (unknown origin)
[2] = target: Epithelial discoidin domain-containing receptor 1 (Homo sapiens, UniProt Q08345); experiment: Inhibition of DDR1 (unknown origin)
[3] = target: Dual specificity tyrosine-phosphorylation-regulated kinase 1A (Homo sapiens, UniProt Q13627); experiment: Inhibition of Dyrk1A (unknown origin)
[4] = target: Vascular endothelial growth factor receptor 1 (Homo sapiens, UniProt P17948); experiment: Inhibition of Flt1 (unknown origin)
[5] = target: Glycogen synthase kinase-3 alpha (Homo sapiens, UniProt P49840); experiment: Inhibition of Gsk3alpha (unknown origin)
Insulin receptor = Insulin receptor (Homo sapiens, UniProt P06213); experiment: Inhibition of InsR (unknown origin)
[6] = target: Leukocyte tyrosine kinase receptor (Homo sapiens, UniProt P29376); experiment: Inhibition of LTK (unknown origin)
[7] = target: Tyrosine-protein kinase Lck (Homo sapiens, UniProt P06239); experiment: Inhibition of Lck (unknown origin)
[8] = target: Rho-associated protein kinase 2 (Homo sapiens, UniProt O75116); experiment: Inhibition of Rock2 (unknown origin)
[9] = target: Serine/threonine-protein kinase 16 (Homo sapiens, UniProt O75716); experiment: Inhibition of STK16 (unknown origin)
Chain of Serine/threonine-protein kinase 16 (O75716 whole entry): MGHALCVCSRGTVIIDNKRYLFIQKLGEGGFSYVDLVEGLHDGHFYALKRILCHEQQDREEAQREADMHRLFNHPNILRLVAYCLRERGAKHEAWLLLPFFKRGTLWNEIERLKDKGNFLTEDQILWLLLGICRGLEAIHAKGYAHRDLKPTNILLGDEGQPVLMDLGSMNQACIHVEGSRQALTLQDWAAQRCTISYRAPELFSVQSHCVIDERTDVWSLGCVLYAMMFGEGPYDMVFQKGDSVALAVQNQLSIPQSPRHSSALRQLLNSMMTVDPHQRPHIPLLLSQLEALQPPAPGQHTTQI

[10] = target: Serine/threonine-protein kinase 33 (Homo sapiens, UniProt Q9BYT3); experiment: Inhibition of STK33 (unknown origin)
Activated CDC42 kinase 1 = Activated CDC42 kinase 1 (Homo sapiens, UniProt Q07912); experiment: Inhibition of TNK2 (unknown origin)
[11] = target: CREB-binding protein/Histone acetyltransferase p300 (Homo sapiens, UniProt Q09472+Q92793); experiment: Inhibition of p300/CBP in human 22Rv1 cells assessed as reduction in H3K9Ac level incubated for 1 hr by Hoechst 33342 staining based high content microscopy analysis; format: cell-based
Chain of CREB-binding protein/Histone acetyltransferase p300 (Q09472 whole entry, looked up): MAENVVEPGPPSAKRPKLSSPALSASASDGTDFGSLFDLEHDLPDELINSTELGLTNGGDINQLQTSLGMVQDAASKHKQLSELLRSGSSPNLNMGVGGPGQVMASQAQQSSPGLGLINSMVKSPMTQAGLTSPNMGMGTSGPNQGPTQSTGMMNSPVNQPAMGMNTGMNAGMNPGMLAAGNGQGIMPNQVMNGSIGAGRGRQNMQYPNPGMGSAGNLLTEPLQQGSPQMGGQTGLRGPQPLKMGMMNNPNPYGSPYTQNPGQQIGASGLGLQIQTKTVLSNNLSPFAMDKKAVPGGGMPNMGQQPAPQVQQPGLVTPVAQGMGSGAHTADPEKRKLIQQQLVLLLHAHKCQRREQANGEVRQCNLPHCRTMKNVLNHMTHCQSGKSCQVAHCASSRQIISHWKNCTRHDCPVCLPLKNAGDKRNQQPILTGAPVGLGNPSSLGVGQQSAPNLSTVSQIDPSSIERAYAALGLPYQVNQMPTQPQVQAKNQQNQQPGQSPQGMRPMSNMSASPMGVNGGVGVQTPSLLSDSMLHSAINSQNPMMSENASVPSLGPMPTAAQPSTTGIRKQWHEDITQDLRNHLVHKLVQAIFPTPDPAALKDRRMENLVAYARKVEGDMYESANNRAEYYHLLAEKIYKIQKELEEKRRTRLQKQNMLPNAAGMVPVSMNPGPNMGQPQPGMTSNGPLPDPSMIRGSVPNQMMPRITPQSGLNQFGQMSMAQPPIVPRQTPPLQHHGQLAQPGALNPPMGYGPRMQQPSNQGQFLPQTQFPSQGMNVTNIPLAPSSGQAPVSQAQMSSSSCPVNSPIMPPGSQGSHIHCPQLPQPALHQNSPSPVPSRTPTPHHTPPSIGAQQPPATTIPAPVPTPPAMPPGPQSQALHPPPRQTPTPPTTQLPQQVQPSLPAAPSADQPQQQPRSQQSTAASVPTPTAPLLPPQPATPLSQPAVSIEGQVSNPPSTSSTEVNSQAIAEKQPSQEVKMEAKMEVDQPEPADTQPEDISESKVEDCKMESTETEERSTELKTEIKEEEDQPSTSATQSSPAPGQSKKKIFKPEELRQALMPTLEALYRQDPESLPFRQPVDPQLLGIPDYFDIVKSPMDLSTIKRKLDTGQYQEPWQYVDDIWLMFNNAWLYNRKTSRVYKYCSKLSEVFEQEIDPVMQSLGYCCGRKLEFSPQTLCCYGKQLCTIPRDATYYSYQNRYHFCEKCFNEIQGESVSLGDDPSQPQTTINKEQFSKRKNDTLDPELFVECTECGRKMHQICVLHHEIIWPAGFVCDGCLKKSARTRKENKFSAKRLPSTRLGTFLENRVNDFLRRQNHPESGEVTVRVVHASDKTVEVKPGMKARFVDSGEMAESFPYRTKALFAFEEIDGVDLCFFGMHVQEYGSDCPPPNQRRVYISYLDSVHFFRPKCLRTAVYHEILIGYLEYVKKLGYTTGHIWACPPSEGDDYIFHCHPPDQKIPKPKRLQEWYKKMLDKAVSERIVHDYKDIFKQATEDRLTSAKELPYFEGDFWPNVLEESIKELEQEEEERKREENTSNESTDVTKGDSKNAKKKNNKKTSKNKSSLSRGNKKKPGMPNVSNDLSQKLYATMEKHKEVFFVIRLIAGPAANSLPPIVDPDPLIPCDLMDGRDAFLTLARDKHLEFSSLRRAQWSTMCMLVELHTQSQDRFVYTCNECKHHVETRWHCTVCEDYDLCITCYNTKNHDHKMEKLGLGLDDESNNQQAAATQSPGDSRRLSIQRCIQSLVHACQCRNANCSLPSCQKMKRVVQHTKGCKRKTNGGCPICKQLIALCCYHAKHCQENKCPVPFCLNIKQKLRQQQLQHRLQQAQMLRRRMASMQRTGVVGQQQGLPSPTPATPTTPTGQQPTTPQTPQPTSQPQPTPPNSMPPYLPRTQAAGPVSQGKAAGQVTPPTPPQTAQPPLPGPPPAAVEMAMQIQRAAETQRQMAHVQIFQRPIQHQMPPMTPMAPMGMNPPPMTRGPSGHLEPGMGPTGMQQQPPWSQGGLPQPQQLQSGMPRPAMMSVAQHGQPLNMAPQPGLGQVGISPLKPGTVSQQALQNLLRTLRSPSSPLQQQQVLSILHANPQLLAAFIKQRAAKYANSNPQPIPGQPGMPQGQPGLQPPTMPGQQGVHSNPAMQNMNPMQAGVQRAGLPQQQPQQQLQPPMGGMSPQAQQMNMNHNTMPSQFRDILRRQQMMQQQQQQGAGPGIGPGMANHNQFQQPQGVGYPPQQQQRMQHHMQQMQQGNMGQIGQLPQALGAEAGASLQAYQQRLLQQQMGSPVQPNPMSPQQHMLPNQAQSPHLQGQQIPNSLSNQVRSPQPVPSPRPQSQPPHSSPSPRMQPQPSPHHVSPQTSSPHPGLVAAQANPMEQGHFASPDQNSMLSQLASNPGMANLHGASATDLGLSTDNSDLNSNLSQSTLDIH
Chain of CREB-binding protein/Histone acetyltransferase p300 (Q92793 whole entry, looked up): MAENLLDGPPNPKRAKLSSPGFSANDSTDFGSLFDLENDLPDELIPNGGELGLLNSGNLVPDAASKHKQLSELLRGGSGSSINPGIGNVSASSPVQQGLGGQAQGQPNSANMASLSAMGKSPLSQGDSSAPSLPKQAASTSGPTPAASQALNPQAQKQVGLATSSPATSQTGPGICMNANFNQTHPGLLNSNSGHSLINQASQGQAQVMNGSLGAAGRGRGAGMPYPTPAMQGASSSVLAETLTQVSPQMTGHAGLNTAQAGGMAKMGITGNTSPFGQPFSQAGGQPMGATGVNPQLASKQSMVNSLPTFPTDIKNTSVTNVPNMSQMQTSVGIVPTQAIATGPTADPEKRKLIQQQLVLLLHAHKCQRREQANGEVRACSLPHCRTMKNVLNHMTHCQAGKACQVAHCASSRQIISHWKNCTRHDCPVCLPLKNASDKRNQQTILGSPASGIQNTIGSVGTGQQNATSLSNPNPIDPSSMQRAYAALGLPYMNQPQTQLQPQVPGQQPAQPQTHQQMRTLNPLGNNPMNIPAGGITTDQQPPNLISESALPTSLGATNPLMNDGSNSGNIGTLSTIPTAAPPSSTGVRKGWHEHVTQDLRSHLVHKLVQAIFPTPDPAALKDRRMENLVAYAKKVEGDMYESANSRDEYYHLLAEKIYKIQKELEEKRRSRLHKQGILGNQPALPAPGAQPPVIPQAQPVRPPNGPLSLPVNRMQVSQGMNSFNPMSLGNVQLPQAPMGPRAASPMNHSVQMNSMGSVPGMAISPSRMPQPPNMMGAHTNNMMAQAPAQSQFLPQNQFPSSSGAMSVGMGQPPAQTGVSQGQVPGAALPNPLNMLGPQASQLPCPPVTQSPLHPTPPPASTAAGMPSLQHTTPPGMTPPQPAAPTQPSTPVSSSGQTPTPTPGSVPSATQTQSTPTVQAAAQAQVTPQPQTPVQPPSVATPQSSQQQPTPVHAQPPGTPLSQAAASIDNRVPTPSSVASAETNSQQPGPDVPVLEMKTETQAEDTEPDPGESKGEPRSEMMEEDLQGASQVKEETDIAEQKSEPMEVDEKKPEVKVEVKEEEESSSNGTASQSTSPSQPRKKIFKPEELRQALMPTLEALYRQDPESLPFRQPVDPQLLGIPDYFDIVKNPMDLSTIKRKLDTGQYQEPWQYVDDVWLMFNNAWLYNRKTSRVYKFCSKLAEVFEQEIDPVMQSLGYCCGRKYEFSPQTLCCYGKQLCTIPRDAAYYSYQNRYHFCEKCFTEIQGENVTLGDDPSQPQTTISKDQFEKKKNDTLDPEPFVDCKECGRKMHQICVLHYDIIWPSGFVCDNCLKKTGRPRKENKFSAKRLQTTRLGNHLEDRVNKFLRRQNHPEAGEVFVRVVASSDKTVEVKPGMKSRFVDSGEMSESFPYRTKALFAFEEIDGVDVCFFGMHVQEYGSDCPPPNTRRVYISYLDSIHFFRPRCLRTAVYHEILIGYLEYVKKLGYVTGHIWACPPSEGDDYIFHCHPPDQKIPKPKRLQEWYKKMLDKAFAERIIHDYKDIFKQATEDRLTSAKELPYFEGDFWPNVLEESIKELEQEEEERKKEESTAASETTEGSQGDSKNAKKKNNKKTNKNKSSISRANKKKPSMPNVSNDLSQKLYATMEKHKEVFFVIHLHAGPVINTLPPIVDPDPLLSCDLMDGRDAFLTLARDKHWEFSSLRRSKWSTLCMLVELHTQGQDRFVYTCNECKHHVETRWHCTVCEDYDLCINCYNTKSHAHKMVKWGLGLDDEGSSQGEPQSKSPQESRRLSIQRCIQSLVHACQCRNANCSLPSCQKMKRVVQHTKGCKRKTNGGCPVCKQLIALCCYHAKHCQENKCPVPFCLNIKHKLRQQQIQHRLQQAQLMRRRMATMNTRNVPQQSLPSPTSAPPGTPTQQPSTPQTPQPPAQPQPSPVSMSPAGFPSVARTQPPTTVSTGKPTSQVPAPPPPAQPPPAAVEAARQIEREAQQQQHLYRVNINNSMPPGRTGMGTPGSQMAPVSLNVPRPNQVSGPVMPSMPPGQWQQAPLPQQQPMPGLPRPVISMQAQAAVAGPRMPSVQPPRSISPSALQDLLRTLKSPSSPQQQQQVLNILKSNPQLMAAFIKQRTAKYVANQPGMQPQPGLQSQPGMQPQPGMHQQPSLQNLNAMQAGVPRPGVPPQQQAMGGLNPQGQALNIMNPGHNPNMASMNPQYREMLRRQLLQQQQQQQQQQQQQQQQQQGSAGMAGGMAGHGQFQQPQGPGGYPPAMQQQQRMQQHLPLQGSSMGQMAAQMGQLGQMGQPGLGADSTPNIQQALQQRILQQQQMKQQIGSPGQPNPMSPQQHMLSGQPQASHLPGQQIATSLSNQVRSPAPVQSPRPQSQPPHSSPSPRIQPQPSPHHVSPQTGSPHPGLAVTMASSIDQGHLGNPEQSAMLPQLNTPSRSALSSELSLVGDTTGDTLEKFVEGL
Method in brief: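 Cells received an 8-point half-log dilution series from 10 µM. They were then fixed in 10% formaldehyde (10 min, RT), permeabilised with 0.1% Triton X-100 and blocked with 1% BSA for 1 h. Primary antibodies were applied overnight at 4 °C, followed by Alexa488 anti-rabbit, Alexa555 anti-mouse and Hoechst 33342 for 1 h. Fifteen fields per well were imaged and average mean intensity taken. EC50 came from a sigmoidal fit.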

DU-145 = experiment: Antiproliferative activity against human DU-145 cells assessed as inhibition of cell viability incubated for 3 to 5 days by Celltiter-Glo luminescent assay; format: functional, cell-based
MeWo = experiment: Antiproliferative activity against human MeWo cells assessed as inhibition of cell viability incubated for 3 to 5 days by Celltiter-Glo luminescent assay; format: functional, cell-based
Hs 695T = experiment: Antiproliferative activity against human Hs 695T cells assessed as inhibition of cell viability incubated for 3 to 5 days by Celltiter-Glo luminescent assay; format: functional, cell-based
NCI-H146 = experiment: Antiproliferative activity against human NCI-H146 cells assessed as inhibition of cell viability incubated for 3 to 5 days by Celltiter-Glo luminescent assay; format: functional, cell-based
NCI-H1836 = experiment: Antiproliferative activity against human NCI-H1836 cells assessed as inhibition of cell viability incubated for 3 to 5 days by Celltiter-Glo luminescent assay; format: functional, cell-based
NCI-H128 = experiment: Antiproliferative activity against human NCI-H128 cells assessed as inhibition of cell viability incubated for 3 to 5 days by Celltiter-Glo luminescent assay; format: functional, cell-based
EMT6 = experiment: Antiproliferative activity against mouse EMT6 cells assessed as inhibition of cell viability incubated for 3 to 5 days by Celltiter-Glo luminescent assay; format: functional, cell-based
HCC1599 = experiment: Antiproliferative activity against human HCC1599 cells assessed as inhibition of cell viability incubated for 3 to 5 days by Celltiter-Glo luminescent assay; format: functional, cell-based
HCC1395 = experiment: Antiproliferative activity against human HCC1395 cells assessed as inhibition of cell viability incubated for 3 to 5 days by Celltiter-Glo luminescent assay; format: functional, cell-based
4T1 = experiment: Antiproliferative activity against mouse 4T1 cells assessed as inhibition of cell viability incubated for 3 to 5 days by Celltiter-Glo luminescent assay; format: functional, cell-based
HCC1187 = experiment: Antiproliferative activity against human HCC1187 cells assessed as inhibition of cell viability incubated for 3 to 5 days by Celltiter-Glo luminescent assay; format: functional, cell-based
Granta-519 = experiment: Antiproliferative activity against human Granta-519 cells assessed as inhibition of cell viability incubated for 3 to 5 days by Celltiter-Glo luminescent assay; format: functional, cell-based
MM1.S = experiment: Antiproliferative activity against human MM1.S cells assessed as inhibition of cell viability incubated for 3 to 5 days by Celltiter-Glo luminescent assay; format: functional, cell-based
OPM-2 = experiment: Antiproliferative activity against human OPM-2 cells assessed as inhibition of cell viability incubated for 3 to 5 days by Celltiter-Glo luminescent assay; format: functional, cell-based
KARPAS-422 = experiment: Antiproliferative activity against human KARPAS-422 cells assessed as inhibition of cell viability incubated for 3 to 5 days by Celltiter-Glo luminescent assay; format: functional, cell-based
Raji = experiment: Antiproliferative activity against human Raji cells assessed as inhibition of cell viability incubated for 3 to 5 days by Celltiter-Glo luminescent assay; format: functional, cell-based
NU-DUL-1 = experiment: Antiproliferative activity against human NU-DUL-1 cells assessed as inhibition of cell viability incubated for 3 to 5 days by Celltiter-Glo luminescent assay; format: functional, cell-based
SU-DHL-6 = experiment: Antiproliferative activity against human SU-DHL-6 cells assessed as inhibition of cell viability incubated for 3 to 5 days by Celltiter-Glo luminescent assay; format: functional, cell-based
U-2940 = experiment: Antiproliferative activity against human U-2940 cells assessed as inhibition of cell viability incubated for 3 to 5 days by Celltiter-Glo luminescent assay; format: functional, cell-based
OCI-Ly7 = experiment: Antiproliferative activity against human OCILY7 cells assessed as inhibition of cell viability incubated for 3 to 5 days by Celltiter-Glo luminescent assay; format: functional, cell-based
Rec1 = experiment: Antiproliferative activity against human REC1 cells assessed as inhibition of cell viability incubated for 3 to 5 days by Celltiter-Glo luminescent assay; format: functional, cell-based
K562 = experiment: Antiproliferative activity against human K562 cells assessed as inhibition of cell viability incubated for 3 to 5 days by Celltiter-Glo luminescent assay; format: functional, cell-based
[12] = AUC in CB17 SCID mouse xenografted with LuCaP-77 CR cell at 100 mg/kg, ip administered for 7 days; format: ADME, organism-based; settings: in vivo, time 7 day
[13] = Ratio of drug concentration in brain to plasma in CB17 SCID mouse xenografted with LuCaP-77 CR cell at 50 mg/kg, po measured after 24 hrs
LuCaP-77 CR cell = settings: Homo sapiens, dose 100.0 mg/kg, time 7.0 day
cells = settings: Homo sapiens, MINO

## CNC(=O)Nc1ccc2c(c1)CC[C@@]21OC(=O)N(CC(=O)N(Cc2ccc(F)cc2)[C@@H](C)C(F)(F)F)C1=O [A-485]
MAO-A
  inhibition at 10 µM: 28%
[1]
  IC50: > 10000 nM
[2]
  IC50: > 10000 nM
[3]
  IC50: > 10000 nM
[4]
  IC50: > 10000 nM
[5]
  IC50: > 10000 nM
Insulin receptor
  IC50: > 10000 nM
[6]
  IC50: > 10000 nM
[7]
  IC50: > 10000 nM
[8]
  IC50: > 10000 nM
[9]
  IC50: > 10000 nM
[10]
  IC50: > 10000 nM
Activated CDC42 kinase 1
  IC50: > 10000 nM
[11]
  INH: > 10 µM
DU-145
  EC50: > 10000 nM
MeWo
  EC50: 2430 nM
Hs 695T
  EC50: 3570 nM
NCI-H146
  EC50: 400 nM
NCI-H1836
  EC50: > 10000 nM
NCI-H128
  EC50: > 10000 nM
EMT6
  EC50: 500 nM
HCC1599
  EC50: 4850 nM
HCC1395
  EC50: > 10000 nM
4T1
  EC50: > 10000 nM
HCC1187
  EC50: > 10000 nM
Granta-519
  EC50: 3280 nM
MM1.S
  EC50: 180 nM
OPM-2
  EC50: 620 nM
KARPAS-422
  EC50: 250 nM
Raji
  EC50: 460 nM
NU-DUL-1
  EC50: 480 nM
SU-DHL-6
  EC50: 750 nM
U-2940
  EC50: 1330 nM
OCI-Ly7
  EC50: 1810 nM
Rec1
  EC50: > 10000 nM
K562
  EC50: 1270 nM
[12]
  AUC at 168 h: 417 µg·h/mL
[13]
  Kp at 24 h: 0.097
LuCaP-77 CR cell
  inhibition: inactive
cells
  EC50: 530 nM
